Source: ChEMBL document CHEMBL3124907
Values belong to the molecule of their own block, whether it stands above or below them.

Legend:
[1] = target: 5-hydroxytryptamine receptor 2A (Homo sapiens) (UniProt P28223); assay: Inhibition of 5-HT2A receptor (unknown origin) at 10 uM by radioligand binding assay relative to control
[2] = target: T1, 5-hydroxytryptamine receptor 2C (Homo sapiens) (UniProt P28335); assay: Inhibition of 5-HT2C receptor (unknown origin) at 10 uM by radioligand binding assay relative to control
T1 sequence (whole entry): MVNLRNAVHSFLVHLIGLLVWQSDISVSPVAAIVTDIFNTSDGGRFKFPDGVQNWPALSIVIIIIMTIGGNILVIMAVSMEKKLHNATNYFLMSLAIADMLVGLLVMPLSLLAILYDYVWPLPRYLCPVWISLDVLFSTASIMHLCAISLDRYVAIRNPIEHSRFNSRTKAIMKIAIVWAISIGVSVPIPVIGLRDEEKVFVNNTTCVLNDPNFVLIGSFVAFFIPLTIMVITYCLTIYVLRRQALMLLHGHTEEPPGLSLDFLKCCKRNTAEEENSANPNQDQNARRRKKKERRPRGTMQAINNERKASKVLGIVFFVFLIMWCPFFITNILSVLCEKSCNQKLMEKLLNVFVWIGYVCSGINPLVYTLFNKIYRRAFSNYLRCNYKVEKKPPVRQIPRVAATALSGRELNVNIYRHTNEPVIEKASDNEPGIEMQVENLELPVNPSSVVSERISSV

[3] = target: 5-hydroxytryptamine receptor 2B (Homo sapiens) (UniProt P41595); assay: Inhibition of 5-HT2B receptor (unknown origin) at 10 uM by radioligand binding assay relative to control
5-hydroxytryptamine receptor 2B (Homo sapiens), sequence (P41595 whole entry): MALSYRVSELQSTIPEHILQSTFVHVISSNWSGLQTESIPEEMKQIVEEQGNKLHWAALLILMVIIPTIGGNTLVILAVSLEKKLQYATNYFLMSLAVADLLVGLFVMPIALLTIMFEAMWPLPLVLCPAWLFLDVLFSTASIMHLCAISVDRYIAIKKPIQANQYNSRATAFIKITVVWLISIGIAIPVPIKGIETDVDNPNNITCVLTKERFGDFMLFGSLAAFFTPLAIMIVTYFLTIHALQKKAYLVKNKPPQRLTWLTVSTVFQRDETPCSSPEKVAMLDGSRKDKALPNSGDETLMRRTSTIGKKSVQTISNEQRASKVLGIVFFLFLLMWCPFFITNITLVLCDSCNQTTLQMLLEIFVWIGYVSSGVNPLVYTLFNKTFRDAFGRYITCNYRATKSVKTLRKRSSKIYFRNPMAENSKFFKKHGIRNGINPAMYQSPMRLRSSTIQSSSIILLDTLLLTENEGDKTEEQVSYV

[4] = target: Sodium-dependent noradrenaline transporter (Homo sapiens) (UniProt P23975); assay: Inhibition of NET (unknown origin) at 10 uM by radioligand binding assay relative to control
[5] = target: 5-hydroxytryptamine receptor 6 (Homo sapiens) (UniProt P50406); assay: Inhibition of 5-HT6 receptor (unknown origin) at 10 uM by radioligand binding assay relative to control
5-hydroxytryptamine receptor 6 (Homo sapiens), sequence (P50406 whole entry): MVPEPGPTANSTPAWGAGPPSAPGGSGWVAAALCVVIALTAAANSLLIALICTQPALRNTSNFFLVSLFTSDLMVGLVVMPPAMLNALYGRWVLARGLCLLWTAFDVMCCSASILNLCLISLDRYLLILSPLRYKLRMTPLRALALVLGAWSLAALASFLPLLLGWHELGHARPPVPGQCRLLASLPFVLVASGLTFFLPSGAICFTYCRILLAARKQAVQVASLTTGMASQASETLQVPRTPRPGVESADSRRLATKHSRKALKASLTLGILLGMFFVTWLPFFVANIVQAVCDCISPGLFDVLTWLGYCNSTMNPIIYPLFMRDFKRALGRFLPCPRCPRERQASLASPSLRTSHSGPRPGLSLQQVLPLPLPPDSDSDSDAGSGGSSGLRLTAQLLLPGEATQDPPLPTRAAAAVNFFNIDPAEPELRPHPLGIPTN

[6] = target: Alpha-2A adrenergic receptor (Homo sapiens) (UniProt P08913); assay: Inhibition of alpha2A adrenergic receptor (unknown origin) at 10 uM by radioligand binding assay relative to control
Alpha-2A adrenergic receptor (Homo sapiens), sequence (P08913 whole entry): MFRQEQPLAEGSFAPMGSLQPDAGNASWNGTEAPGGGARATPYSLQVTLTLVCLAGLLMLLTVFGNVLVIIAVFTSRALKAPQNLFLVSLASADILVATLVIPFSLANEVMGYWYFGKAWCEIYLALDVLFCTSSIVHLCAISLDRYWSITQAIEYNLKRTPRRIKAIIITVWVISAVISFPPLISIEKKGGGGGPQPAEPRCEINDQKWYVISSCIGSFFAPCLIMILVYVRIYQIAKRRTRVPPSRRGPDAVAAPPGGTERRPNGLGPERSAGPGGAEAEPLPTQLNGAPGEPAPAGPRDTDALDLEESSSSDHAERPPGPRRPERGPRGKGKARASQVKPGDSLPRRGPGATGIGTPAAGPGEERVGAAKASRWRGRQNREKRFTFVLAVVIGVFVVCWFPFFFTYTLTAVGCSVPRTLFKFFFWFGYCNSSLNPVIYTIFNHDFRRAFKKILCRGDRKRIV

[7] = target: D(1B) dopamine receptor (Homo sapiens) (UniProt P21918); assay: Inhibition of dopamine D5 receptor (unknown origin) at 10 uM by radioligand binding assay relative to control
[8] = target: Alpha-1D adrenergic receptor (Homo sapiens) (UniProt P25100); assay: Inhibition of alpha1D adrenergic receptor (unknown origin) at 10 uM by radioligand binding assay relative to control
[9] = target: Alpha-1A adrenergic receptor (Homo sapiens) (UniProt P35348); assay: Inhibition of alpha1A adrenergic receptor (unknown origin) at 10 uM by radioligand binding assay relative to control
[10] = target: 5-hydroxytryptamine receptor 1A (Homo sapiens) (UniProt P08908); assay: Inhibition of 5-HT1A receptor (unknown origin) at 10 uM by radioligand binding assay relative to control
5-hydroxytryptamine receptor 1A (Homo sapiens), sequence (P08908 whole entry): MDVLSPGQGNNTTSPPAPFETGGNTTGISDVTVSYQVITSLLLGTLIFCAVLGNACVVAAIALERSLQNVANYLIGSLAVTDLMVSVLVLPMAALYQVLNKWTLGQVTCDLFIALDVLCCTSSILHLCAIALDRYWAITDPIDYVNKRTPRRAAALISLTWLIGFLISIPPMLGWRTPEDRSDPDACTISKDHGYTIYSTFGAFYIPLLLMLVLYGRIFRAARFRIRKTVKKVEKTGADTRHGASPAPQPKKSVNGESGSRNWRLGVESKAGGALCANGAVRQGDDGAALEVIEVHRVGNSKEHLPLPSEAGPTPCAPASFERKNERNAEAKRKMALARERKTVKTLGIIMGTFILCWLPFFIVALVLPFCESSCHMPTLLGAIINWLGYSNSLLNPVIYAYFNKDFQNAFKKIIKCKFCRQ

[11] = target: Sodium-dependent serotonin transporter (Homo sapiens) (UniProt P31645); assay: Inhibition of SERT (unknown origin) at 10 uM by radioligand binding assay relative to control
[12] = target: 5-hydroxytryptamine receptor 1D (Homo sapiens) (UniProt P28221); assay: Inhibition of 5-HT1D receptor (unknown origin) at 10 uM by radioligand binding assay relative to control
[13] = target: 5-hydroxytryptamine receptor 1B (Homo sapiens) (UniProt P28222); assay: Inhibition of 5-HT1B receptor (unknown origin) at 10 uM by radioligand binding assay relative to control
[14] = target: 5-hydroxytryptamine receptor 3A (Homo sapiens) (UniProt P46098); assay: Inhibition of 5-HT3 receptor (unknown origin) at 10 uM by radioligand binding assay relative to control
5-hydroxytryptamine receptor 3A (Homo sapiens), sequence (P46098 whole entry): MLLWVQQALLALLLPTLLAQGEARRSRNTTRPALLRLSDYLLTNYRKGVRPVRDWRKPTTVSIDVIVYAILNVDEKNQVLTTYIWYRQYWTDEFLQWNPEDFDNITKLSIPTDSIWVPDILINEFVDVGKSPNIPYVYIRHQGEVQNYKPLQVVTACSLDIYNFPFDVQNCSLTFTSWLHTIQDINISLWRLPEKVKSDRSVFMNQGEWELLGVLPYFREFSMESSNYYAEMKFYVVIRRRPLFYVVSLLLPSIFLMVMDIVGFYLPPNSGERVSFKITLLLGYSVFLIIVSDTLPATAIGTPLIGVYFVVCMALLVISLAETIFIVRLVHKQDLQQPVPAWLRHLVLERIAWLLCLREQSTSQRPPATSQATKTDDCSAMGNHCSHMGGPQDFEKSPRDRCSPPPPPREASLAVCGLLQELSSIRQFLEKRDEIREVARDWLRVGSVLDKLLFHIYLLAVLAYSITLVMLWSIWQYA

[15] = target: Alpha-1B adrenergic receptor (Homo sapiens) (UniProt P35368); assay: Inhibition of alpha1B adrenergic receptor (unknown origin) at 10 uM by radioligand binding assay relative to control
[16] = target: 5-hydroxytryptamine receptor 7 (Homo sapiens) (UniProt P34969); assay: Inhibition of 5-HT7 receptor (unknown origin) at 10 uM by radioligand binding assay relative to control
Homo sapiens = species on record: Homo sapiens; assay: Inhibition of sigma-2 receptor (unknown origin) at 10 uM by radioligand binding assay relative to control
[17] = target: D(1A) dopamine receptor (Homo sapiens) (UniProt P21728); assay: Inhibition of dopamine D1 receptor (unknown origin) at 10 uM by radioligand binding assay relative to control
D(1A) dopamine receptor (Homo sapiens), sequence (P21728 whole entry): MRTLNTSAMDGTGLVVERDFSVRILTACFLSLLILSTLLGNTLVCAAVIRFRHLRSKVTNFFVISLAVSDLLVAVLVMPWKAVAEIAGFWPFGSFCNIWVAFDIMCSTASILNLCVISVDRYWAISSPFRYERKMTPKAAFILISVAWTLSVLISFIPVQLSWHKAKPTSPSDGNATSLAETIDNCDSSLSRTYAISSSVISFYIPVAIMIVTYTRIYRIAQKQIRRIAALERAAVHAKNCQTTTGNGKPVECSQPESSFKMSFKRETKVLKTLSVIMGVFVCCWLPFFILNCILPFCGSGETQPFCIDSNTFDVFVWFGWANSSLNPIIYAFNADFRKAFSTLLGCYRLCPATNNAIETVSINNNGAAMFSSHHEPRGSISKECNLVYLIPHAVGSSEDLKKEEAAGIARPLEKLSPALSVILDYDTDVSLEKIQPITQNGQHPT

[18] = target: Beta-2 adrenergic receptor (Homo sapiens) (UniProt P07550); assay: Inhibition of beta-2 adrenergic receptor (unknown origin) at 10 uM by radioligand binding assay relative to control
Beta-2 adrenergic receptor (Homo sapiens), sequence (P07550 whole entry, looked up): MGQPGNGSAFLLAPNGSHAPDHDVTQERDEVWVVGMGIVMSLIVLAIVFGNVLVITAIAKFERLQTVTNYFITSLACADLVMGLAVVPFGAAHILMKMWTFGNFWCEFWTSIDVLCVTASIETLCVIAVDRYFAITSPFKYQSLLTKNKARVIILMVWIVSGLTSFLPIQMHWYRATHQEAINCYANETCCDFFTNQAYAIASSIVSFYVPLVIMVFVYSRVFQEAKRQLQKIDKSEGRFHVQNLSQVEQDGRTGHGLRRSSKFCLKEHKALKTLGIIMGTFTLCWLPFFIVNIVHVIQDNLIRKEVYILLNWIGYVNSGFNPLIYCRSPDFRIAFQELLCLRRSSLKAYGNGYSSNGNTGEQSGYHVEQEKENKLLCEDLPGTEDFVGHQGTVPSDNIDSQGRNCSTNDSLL

[19] = target: Histamine H1 receptor (Homo sapiens) (UniProt P35367); assay: Inhibition of histamine H1 receptor (unknown origin) at 10 uM by radioligand binding assay relative to control
[20] = target: Muscarinic acetylcholine receptor M5 (Homo sapiens) (UniProt P08912); assay: Inhibition of muscarinic M5 receptor (unknown origin) at 10 uM by radioligand binding assay relative to control
Muscarinic acetylcholine receptor M5 (Homo sapiens), sequence (P08912 whole entry): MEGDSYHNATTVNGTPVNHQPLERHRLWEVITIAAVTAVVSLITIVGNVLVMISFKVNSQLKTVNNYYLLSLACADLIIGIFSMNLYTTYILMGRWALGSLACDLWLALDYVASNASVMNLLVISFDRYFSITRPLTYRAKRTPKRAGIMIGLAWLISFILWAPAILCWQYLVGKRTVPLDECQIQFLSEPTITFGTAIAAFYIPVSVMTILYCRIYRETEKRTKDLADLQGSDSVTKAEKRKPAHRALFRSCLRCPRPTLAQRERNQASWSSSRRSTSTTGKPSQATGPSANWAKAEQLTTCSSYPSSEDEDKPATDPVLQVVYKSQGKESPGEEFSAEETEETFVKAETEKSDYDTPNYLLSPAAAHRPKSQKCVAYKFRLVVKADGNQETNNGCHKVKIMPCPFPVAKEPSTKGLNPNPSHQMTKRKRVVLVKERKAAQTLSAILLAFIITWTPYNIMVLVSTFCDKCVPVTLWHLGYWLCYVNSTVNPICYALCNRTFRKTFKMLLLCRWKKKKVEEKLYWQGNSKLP

Rattus norvegicus = species on record: Rattus norvegicus; assay: Inhibition of benzodiazepine receptor in rat brain at 10 uM by radioligand binding assay relative to control; format: tissue-based
[21] = target: Histamine H3 receptor (Homo sapiens) (UniProt Q9Y5N1); assay: Inhibition of histamine H3 receptor (unknown origin) at 10 uM by radioligand binding assay relative to control
[22] = target: Glutamate [NMDA] receptor (Homo sapiens) (UniProt Q05586+Q12879+Q13224+O15399+O60391+Q14957+Q8TCU5); assay: Inhibition of NMDA receptor (unknown origin) at 10 uM by radioligand binding assay relative to control
[23] = target: 5-hydroxytryptamine receptor 2B (Homo sapiens) (UniProt P41595); assay: Agonist activity at 5-HT2B receptor (unknown origin) expressed in Flp-In HEK cells assessed as stimulation of calcium mobilization at 10 uM relative to 5-HT; format: functional, cell-based; conditions: HEK293
In short: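 Agonist-mode calcium mobilization in Flp-In HEK cells expressing 5-HT2B, with test compound at 10 µM. Response expressed as percent of the maximal 5-HT response.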

[24] = target: Translocator protein (Homo sapiens) (UniProt P30536); assay: Inhibition of PBR (unknown origin) at 10 uM by radioligand binding assay relative to control
Translocator protein (Homo sapiens), sequence (P30536 whole entry): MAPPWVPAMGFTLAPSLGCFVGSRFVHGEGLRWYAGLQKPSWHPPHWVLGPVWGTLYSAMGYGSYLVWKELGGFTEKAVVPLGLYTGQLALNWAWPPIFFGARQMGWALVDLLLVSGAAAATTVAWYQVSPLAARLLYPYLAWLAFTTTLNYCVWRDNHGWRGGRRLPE

[25] = target: Muscarinic acetylcholine receptor M2 (Homo sapiens) (UniProt P08172); assay: Inhibition of muscarinic M2 receptor (unknown origin) at 10 uM by radioligand binding assay relative to control
[26] = target: Alpha-2C adrenergic receptor (Homo sapiens) (UniProt P18825); assay: Inhibition of alpha2C adrenergic receptor (unknown origin) at 10 uM by radioligand binding assay relative to control
Alpha-2C adrenergic receptor (Homo sapiens), sequence (P18825 whole entry): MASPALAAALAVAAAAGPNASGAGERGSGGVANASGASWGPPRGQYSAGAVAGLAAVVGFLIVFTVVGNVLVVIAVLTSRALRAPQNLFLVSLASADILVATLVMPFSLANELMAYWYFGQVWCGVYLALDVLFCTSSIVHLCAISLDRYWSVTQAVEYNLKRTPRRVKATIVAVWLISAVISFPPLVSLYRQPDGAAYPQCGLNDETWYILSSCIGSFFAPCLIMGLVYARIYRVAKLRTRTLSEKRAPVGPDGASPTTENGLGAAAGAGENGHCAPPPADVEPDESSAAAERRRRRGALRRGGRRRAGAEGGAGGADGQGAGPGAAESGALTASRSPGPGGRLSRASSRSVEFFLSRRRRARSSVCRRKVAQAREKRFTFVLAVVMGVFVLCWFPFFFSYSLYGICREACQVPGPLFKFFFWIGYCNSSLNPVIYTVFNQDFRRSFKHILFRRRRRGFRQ

5-hydroxytryptamine receptor 2A (Homo sapiens), sequence (P28223 whole entry): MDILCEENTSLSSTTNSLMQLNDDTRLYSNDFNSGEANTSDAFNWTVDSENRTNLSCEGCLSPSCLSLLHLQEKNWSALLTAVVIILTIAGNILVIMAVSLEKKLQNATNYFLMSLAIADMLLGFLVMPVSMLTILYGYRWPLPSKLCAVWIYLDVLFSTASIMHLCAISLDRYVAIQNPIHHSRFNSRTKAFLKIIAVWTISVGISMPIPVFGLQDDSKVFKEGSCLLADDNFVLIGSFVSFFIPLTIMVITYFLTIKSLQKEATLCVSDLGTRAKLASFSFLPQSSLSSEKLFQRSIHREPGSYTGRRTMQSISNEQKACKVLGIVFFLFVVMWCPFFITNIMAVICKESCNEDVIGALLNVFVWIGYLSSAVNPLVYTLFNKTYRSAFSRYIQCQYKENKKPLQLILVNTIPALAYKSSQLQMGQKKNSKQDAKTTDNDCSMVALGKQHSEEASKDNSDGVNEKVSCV

- inhibition [1]: 1.4%
- inhibition [2]: 19.6%
- inhibition [3]: 74.8%
Structure (SMILES): O=c1cc(CCc2cccs2)oc2cccc(O)c12

- inhibition [1]: 5.7%
- inhibition [2]: 14.7%
- inhibition [3]: 45.2%
Structure (SMILES): O=c1cc(CCCCc2ccccc2)oc2cccc(O)c12

- inhibition [1]: 1.4%
- inhibition [2]: 24.8%
- inhibition [3]: 30.6%
Structure (SMILES): O=c1cc(Cc2ccccc2)oc2cccc(O)c12

- inhibition [1]: 5.4%
- inhibition [2]: 7.9%
- inhibition [3]: 70.4%
Structure (SMILES): O=c1cc(CCCc2ccccc2)oc2cccc(O)c12

- inhibition [1]: 0.2%
- inhibition [2]: 7.8%
- inhibition [3]: 50%
Structure (SMILES): O=c1cc(COc2ccccc2)oc2cccc(O)c12

- inhibition [1]: -4.5%
- inhibition [2]: 23.5%
- inhibition [3]: 31.5%
Structure (SMILES): O=c1cc(Cc2cccs2)oc2cccc(O)c12

- inhibition [4]: 34.6%
- inhibition [5]: 5.8%
- inhibition [6]: 22.2%
- inhibition [7]: 0.4%
- inhibition [8]: 2.1%
- inhibition [9]: 16.9%
- inhibition [10]: 5.4%
- inhibition [11]: 28.9%
- inhibition [12]: 4.3%
- inhibition [13]: 3.7%
- inhibition [14]: 61.7%
- inhibition [15]: 2.9%
- inhibition [16]: 35.9%
- inhibition (Homo sapiens): 36.8%
- inhibition [17]: 24.7%
- inhibition [18]: 1.4%
- inhibition [19]: 13%
- inhibition [20]: 19.3%
- inhibition (Rattus norvegicus): 0.1%
- inhibition [21]: 15.9%
- inhibition [22]: 17.4%
- Activity [23]: 0.6%
- inhibition [24]: 2.8%
- inhibition [25]: 1.8%
- inhibition [26]: 32.7%
Structure (SMILES): O=c1cc(CCc2ccccc2)oc2cccc(O)c12
